Results taken from ChEMBL document CHEMBL1138564, “Microwave-induced synthesis and anti-microbial activities of 7,10,11,12-tetrahydrobenzo[c]acridin-8(9H)-one derivatives” (2009).
In brackets after ≈: the same amount, converted by molar mass. Activity calls are given as the source filed them. The calls are words filed in the database; no cut-off is given here.

How the values were obtained:
Aspergillus parasiticus [1] = test: Antimicrobial activity against Aspergillus parasiticus NCIM 904 at 500 ug/disk after 72 hrs by disk diffusion method; assay type: functional; settings: NCIM 904, 72 h, read-out: DIZ
In short: (§1)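 Disc diffusion on Sabouraud's dextrose agar. 100 µl of fungal suspension at 10⁶ CFU/ml is spread on the plate. Discs carry test compounds at two loadings in DMSO; DMSO alone is the negative control. Clotrimazole disc is the positive reference. Plates are incubated at 27 °C for 72 h, and the zone of inhibition diameter is measured.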

Aspergillus flavus [2] = test: Antimicrobial activity against Aspergillus flavus NCIM 902 at 1000 ug/disk after 72 hrs by disk diffusion method; assay type: functional; settings: NCIM 902, 72 h, read-out: DIZ; in short: as §1
Penicillium chrysogenum [3] = test: Antimicrobial activity against Penicillium chrysogenum NCIM 707 at 500 ug/disk after 72 hrs by disk diffusion method; assay type: functional; settings: NCIM 707, 72 h, read-out: DIZ; in short: as §1
Rhodotorula mucilaginosa [4] = test: Antimicrobial activity against Rhodotorula rubra NCIM 3174 at 1000 ug/disk after 72 hrs by disk diffusion method; assay type: functional; settings: NCIM 3174, 72 h, read-out: DIZ
In short: (§2)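 Fungal disc diffusion. 100 µl of suspension at 10⁶ CFU/ml was spread on Sabouraud's dextrose agar. Discs carrying test compound in DMSO were applied, with a DMSO-only disc as negative control. Plates were incubated at 27 °C for 72 h, and the zone of inhibition diameter was measured.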

Trichoderma viride [5] = test: Antimicrobial activity against Trichoderma viride NCIM 1195 at 1000 ug/disk after 72 hrs by disk diffusion method; assay type: functional; settings: NCIM 1195, 72 h, read-out: DIZ; in short: as §2
[6] = tested on: Rhodococcus corynebacterioides; test: Antimicrobial activity against Corynebacterium rubrum NCIM 2252 at 1000 ug/disk after 24 hrs by disk diffusion method; assay type: functional; settings: Rhodococcoides corynebacterioides, NCIM 2252, 24 h; read-out: DIZ
In short: (§3)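 Disc diffusion on Mueller–Hinton agar. 100 µl of bacterial suspension at 10⁸ CFU/ml is spread on the plate. Discs carry test compounds at two loadings, dissolved in DMSO; DMSO alone serves as negative control. Ofloxacin disc is the positive reference. Plates are incubated at 37 °C for 24 h, and the inhibition zone diameter is measured.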

[7] = tested on: Rhodococcus corynebacterioides; test: Antimicrobial activity against Corynebacterium rubrum NCIM 2252 at 500 ug/disk after 24 hrs by disk diffusion method; assay type: functional; settings: Rhodococcoides corynebacterioides, NCIM 2252, 24 h; read-out: DIZ; in short: as §3
Escherichia coli [8] = test: Antimicrobial activity against Escherichia coli NCIM 2065 after 24 hrs by serial dilution method; assay type: functional; settings: NCIM 2065, 24 h
In short: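 Broth dilution MIC in nutrient broth, run only for organisms found sensitive in disc diffusion. Compounds are two-fold serially diluted in 1 ml sterile broth per tube, spanning 3.9 to 1000. Inoculated tubes are incubated at 37 °C for 24 h.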

Aspergillus flavus [9] = test: Antimicrobial activity against Aspergillus flavus NCIM 902 after 72 hrs by serial dilution method; assay type: functional; settings: NCIM 535, 72 h, in the assay text read “NCIM 535” for “NCIM 902”
In short: (§4)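 MIC by broth dilution in Sabouraud's dextrose broth, only for fungi sensitive in disc diffusion. Two-fold serial dilutions of compounds are made in 1 ml broth per tube, range 3.9 to 1000. Inoculated tubes are incubated at 27 °C for 72 h.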

Escherichia coli [10] = test: Antimicrobial activity against Escherichia coli NCIM 2065 at 1000 ug/disk after 24 hrs by disk diffusion method; assay type: functional; settings: NCIM 2065, 24 h, read-out: DIZ; in short: as §3
Rhodotorula mucilaginosa [11] = test: Antimicrobial activity against Rhodotorula rubra NCIM 3174 at 500 ug/disk after 72 hrs by disk diffusion method; assay type: functional; settings: NCIM 3174, 72 h, read-out: DIZ; in short: as §2
Aspergillus parasiticus [12] = test: Antimicrobial activity against Aspergillus parasiticus NCIM 904 after 72 hrs by serial dilution method; assay type: functional; settings: NCIM 904, 72 h; in short: as §4
Staphylococcus [13] = test: Antimicrobial activity against Staphylococcus albus NCIM 2178 at 1000 ug/disk after 24 hrs by disk diffusion method; assay type: functional; settings: NCIM 2178, 24 h, read-out: DIZ
In short: (§5)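 Disc diffusion. 100 µl of bacterial suspension at 10⁸ CFU/ml was spread on Mueller–Hinton agar. Discs loaded with test compound dissolved in DMSO were placed on the lawn, with a DMSO-only disc as negative control. Plates were incubated at 37 °C for 24 h, and the inhibition zone diameter was measured.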

Proteus vulgaris [14] = test: Antimicrobial activity against Proteus vulgaris NCIM 2027 at 1000 ug/disk after 24 hrs by disk diffusion method; assay type: functional; settings: NCIM 2027, 24 h, read-out: DIZ; in short: as §3
Aliivibrio fischeri [15] = test: Antimicrobial activity against Vibrio fischeri NCIM 2154 at 1000 ug/disk after 24 hrs by disk diffusion method; assay type: functional; settings: NCIM 2154, 24 h, read-out: DIZ; in short: as §5
Aliivibrio fischeri [16] = test: Antimicrobial activity against Vibrio fischeri NCIM 2154 after 24 hrs by serial dilution method; assay type: functional; settings: NCIM 2154, 24 h
Salmonella typhimurium [17] = test: Antimicrobial activity against Salmonella Typhimurium NCIM 2501 at 1000 ug/disk after 24 hrs by disk diffusion method; assay type: functional, Salmonella enterica subsp. enterica serovar Typhimurium; settings: Salmonella enterica, NCIM 2501, 24 h; read-out: DIZ; in short: as §5
Bacillus subtilis = test: Antimicrobial activity against Bacillus subtilis NCIM 2063 at 500 ug/disk after 24 hrs by disk diffusion method; assay type: functional; settings: NCIM 2063, 24 h, read-out: DIZ; in short: as §3
Escherichia coli [18] = test: Antimicrobial activity against Escherichia coli NCIM 2065 at 500 ug/disk after 24 hrs by disk diffusion method; assay type: functional; settings: NCIM 2065, 24 h, read-out: DIZ; in short: as §3
Lipomyces lipofer [19] = test: Antimicrobial activity against Lipomyces lipofer NCIM 3252 at 500 ug/disk after 72 hrs by disk diffusion method; assay type: functional; in short: as §1
Salmonella typhimurium [20] = test: Antimicrobial activity against Salmonella Typhimurium NCIM 2501 at 500 ug/disk after 24 hrs by disk diffusion method; assay type: functional, Salmonella enterica subsp. enterica serovar Typhimurium; settings: Salmonella enterica, NCIM 2501, 24 h; read-out: DIZ; in short: as §5
Pseudomonas aeruginosa [21] = test: Antimicrobial activity against Pseudomonas aeruginosa NCIM 2200 at 1000 ug/disk after 24 hrs by disk diffusion method; assay type: functional; settings: NCIM 2200, 24 h, read-out: DIZ; in short: as §3
Staphylococcus [22] = test: Antimicrobial activity against Staphylococcus albus NCIM 2178 at 500 ug/disk after 24 hrs by disk diffusion method; assay type: functional; settings: NCIM 2178, 24 h, read-out: DIZ; in short: as §5
Aspergillus flavus [23] = test: Antimicrobial activity against Aspergillus flavus NCIM 902 at 500 ug/disk after 72 hrs by disk diffusion method; assay type: functional; settings: NCIM 902, 72 h, read-out: DIZ; in short: as §1
Penicillium chrysogenum [24] = test: Antimicrobial activity against Penicillium chrysogenum NCIM 707 at 1000 ug/disk after 72 hrs by disk diffusion method; assay type: functional; settings: NCIM 707, 72 h, read-out: DIZ; in short: as §1
Trichoderma viride [25] = test: Antimicrobial activity against Trichoderma viride NCIM 1195 at 500 ug/disk after 72 hrs by disk diffusion method; assay type: functional; in short: as §2
Lipomyces lipofer [26] = test: Antimicrobial activity against Lipomyces lipofer NCIM 3252 at 1000 ug/disk after 72 hrs by disk diffusion method; assay type: functional; settings: NCIM 3252, 72 h, read-out: DIZ; in short: as §1
Proteus vulgaris [27] = test: Antimicrobial activity against Proteus vulgaris NCIM 2027 at 500 ug/disk after 24 hrs by disk diffusion method; assay type: functional; settings: NCIM 2027, 24 h, read-out: DIZ; in short: as §3
Klebsiella aerogenes = test: Antimicrobial activity against Klebsiella aerogenes NCIM 2239 at 500 ug/disk after 24 hrs by disk diffusion method; assay type: functional; in short: as §3
Aliivibrio fischeri [28] = test: Antimicrobial activity against Vibrio fischeri NCIM 2154 at 500 ug/disk after 24 hrs by disk diffusion method; assay type: functional; settings: NCIM 2154, 24 h, read-out: DIZ; in short: as §5
Pseudomonas aeruginosa [29] = test: Antimicrobial activity against Pseudomonas aeruginosa NCIM 2200 at 500 ug/disk after 24 hrs by disk diffusion method; assay type: functional; settings: NCIM 2200, 24 h, read-out: DIZ; in short: as §5
Aspergillus fumigatus = test: Antimicrobial activity against Aspergillus fumigatus NCIM 902 at 500 ug/disk after 72 hrs by disk diffusion method; assay type: functional; settings: NCIM 902, 72 h, read-out: DIZ; in short: as §1
Bacillus cereus = test: Antimicrobial activity against Bacillus cereus NCIM 2155 at 1000 ug/disk after 24 hrs by disk diffusion method; assay type: functional; settings: NCIM 2155, 24 h, read-out: DIZ; in short: as §3

O=C1CCCC2=C1C(c1ccc(Cl)cc1)c1ccc3ccccc3c1N2 (stereo not drawn)
zone of inhibition at 500 µg/disc (Aspergillus parasiticus [1]): 10 mm
zone of inhibition at 1000 µg/disc (Aspergillus flavus [2]): 10 mm
zone of inhibition at 500 µg/disc (Penicillium chrysogenum [3]): 7 mm
zone of inhibition at 1000 µg/disc (Rhodotorula mucilaginosa [4]): 16 mm
zone of inhibition at 1000 µg/disc (Trichoderma viride [5]): 8 mm
zone of inhibition at 1000 µg/disc [6]: 8 mm
zone of inhibition at 500 µg/disc [7]: 7 mm
MIC (Escherichia coli [8]): 62.5 µg/mL (≈ 174 µM)
MIC (Aspergillus flavus [9]): 62.5 µg/mL (≈ 174 µM)
zone of inhibition at 1000 µg/disc (Escherichia coli [10]): 8 mm
zone of inhibition at 500 µg/disc (Rhodotorula mucilaginosa [11]): 12 mm
MIC (Aspergillus parasiticus [12]): 31.2 µg/mL (≈ 86.7 µM)
zone of inhibition at 1000 µg/disc (Staphylococcus [13]): 10 mm
zone of inhibition at 1000 µg/disc (Proteus vulgaris [14]): 9 mm
zone of inhibition at 1000 µg/disc (Aliivibrio fischeri [15]): 9 mm
MIC (Aliivibrio fischeri [16]): 62.5 µg/mL (≈ 174 µM)
zone of inhibition at 1000 µg/disc (Salmonella typhimurium [17]): 11 mm
zone of inhibition at 500 µg/disc (Bacillus subtilis): 8 mm
zone of inhibition at 500 µg/disc (Escherichia coli [18]): 7 mm
diameter of the inhibition zone (DIZ) (Lipomyces lipofer [19]): inactive
zone of inhibition at 500 µg/disc (Salmonella typhimurium [20]): 9 mm
zone of inhibition at 1000 µg/disc (Pseudomonas aeruginosa [21]): 10 mm
zone of inhibition at 500 µg/disc (Staphylococcus [22]): 8 mm
zone of inhibition at 500 µg/disc (Aspergillus flavus [23]): 7 mm
zone of inhibition at 1000 µg/disc (Penicillium chrysogenum [24]): 8 mm
diameter of the inhibition zone (DIZ) (Trichoderma viride [25]): inactive
zone of inhibition at 1000 µg/disc (Lipomyces lipofer [26]): 9 mm
zone of inhibition at 500 µg/disc (Proteus vulgaris [27]): 7 mm
diameter of the inhibition zone (DIZ) (Klebsiella aerogenes): inactive
zone of inhibition at 500 µg/disc (Aliivibrio fischeri [28]): 8 mm
zone of inhibition at 500 µg/disc (Pseudomonas aeruginosa [29]): 7 mm
zone of inhibition at 500 µg/disc (Aspergillus fumigatus): 8 mm
zone of inhibition at 1000 µg/disc (Bacillus cereus): 13 mm
